Source: ChEMBL document CHEMBL1154112, “Parallel synthesis of potent dopaminergic N-phenyltriazole carboxamides applying a novel click chemistry based phenol linker” (Bioorg Med Chem, 2009)
Calls of active or inactive are those of the source. The calls are words filed in the database; no cut-off is given here.

Target: D(1A) dopamine receptor (Sus scrofa) (UniProt P50130)
Experiment: Displacement of [3H]SCH23390 from pig dopamine D1 receptor
How it was run: (§1)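 Porcine striatal membranes were incubated with 0.3 nM [3H]SCH 23390 (Kd 0.95 nM). Protein was measured by Lowry against a BSA standard. Test compounds were screened at 100 nM and 1 nM in triplicate. Ki values were derived by nonlinear regression of competition curves, as means of 2–4 experiments each run in triplicate.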

Sequence of D(1A) dopamine receptor (Sus scrofa) (P50130 whole entry): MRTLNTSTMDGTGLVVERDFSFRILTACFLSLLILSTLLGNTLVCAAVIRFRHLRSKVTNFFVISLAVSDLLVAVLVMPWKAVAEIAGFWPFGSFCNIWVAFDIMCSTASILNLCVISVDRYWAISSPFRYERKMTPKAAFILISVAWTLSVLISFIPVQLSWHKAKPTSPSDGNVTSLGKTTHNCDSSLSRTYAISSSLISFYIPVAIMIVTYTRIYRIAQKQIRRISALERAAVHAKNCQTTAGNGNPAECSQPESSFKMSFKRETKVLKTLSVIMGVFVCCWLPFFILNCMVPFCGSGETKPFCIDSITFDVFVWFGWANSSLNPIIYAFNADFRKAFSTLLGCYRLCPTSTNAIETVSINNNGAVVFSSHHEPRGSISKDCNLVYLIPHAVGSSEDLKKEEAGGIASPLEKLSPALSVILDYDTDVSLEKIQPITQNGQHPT

Structure (SMILES) | Activity
COc1ccc(-n2cc(CCCC(=O)NCCN3CCN(c4cccc(Cl)c4Cl)CC3)nn2)cc1 | inactive
COc1ccccc1N1CCN(CCCCNC(=O)c2cn(-c3ccc([N+](=O)[O-])cc3)nn2)CC1 | inactive
O=C(CCCc1cn(-c2ccc([N+](=O)[O-])cc2)nn1)NCCN1CCN(c2cccc(Cl)c2Cl)CC1 | inactive
COc1ccc(-n2cc(CCCC(=O)NCCN3CCN(c4ccccc4OC)CC3)nn2)cc1 | inactive
O=C(CCCc1cn(-c2ccc([N+](=O)[O-])cc2)nn1)NCCCCN1CCN(c2ccccc2Cl)CC1 | inactive
COc1ccccc1N1CCN(CCNC(=O)c2cn(-c3ccc([N+](=O)[O-])cc3)nn2)CC1 | inactive

Second part, the compound after the results:

Activity | Structure (SMILES)
inactive | COc1ccc(-n2cc(CCCC(=O)NCCCCN3CCN(c4ccccc4Cl)CC3)nn2)cc1
inactive | COc1ccc(-n2cc(C(=O)NCCCCN3CCN(c4cccc(Cl)c4Cl)CC3)nn2)cc1
inactive | COc1ccc(-n2cc(C(=O)NCCN3CCN(c4cccc(Cl)c4Cl)CC3)nn2)cc1
inactive | O=C(NCCN1CCN(c2cccc(Cl)c2Cl)CC1)c1cn(-c2ccc([N+](=O)[O-])cc2)nn1

Target: T1, D(2) dopamine receptor (Homo sapiens, UniProt P14416)
Experiment: Displacement of [3H]spiperone from human cloned dopamine D2-short expressed in CHO cells
Format: cell-based
Design: concentration or dose not given beside the values
How it was run: (§2)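 Competition binding used membranes from CHO cells expressing human D2long, D2short, D3 or D4.4, with 0.5 nM final [3H]spiperone. Screening was run at 100 nM and 1 nM test compound in triplicate. Ki values come from nonlinear regression, as means of 2–4 experiments each run in triplicate.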

T1 sequence (P14416 whole entry): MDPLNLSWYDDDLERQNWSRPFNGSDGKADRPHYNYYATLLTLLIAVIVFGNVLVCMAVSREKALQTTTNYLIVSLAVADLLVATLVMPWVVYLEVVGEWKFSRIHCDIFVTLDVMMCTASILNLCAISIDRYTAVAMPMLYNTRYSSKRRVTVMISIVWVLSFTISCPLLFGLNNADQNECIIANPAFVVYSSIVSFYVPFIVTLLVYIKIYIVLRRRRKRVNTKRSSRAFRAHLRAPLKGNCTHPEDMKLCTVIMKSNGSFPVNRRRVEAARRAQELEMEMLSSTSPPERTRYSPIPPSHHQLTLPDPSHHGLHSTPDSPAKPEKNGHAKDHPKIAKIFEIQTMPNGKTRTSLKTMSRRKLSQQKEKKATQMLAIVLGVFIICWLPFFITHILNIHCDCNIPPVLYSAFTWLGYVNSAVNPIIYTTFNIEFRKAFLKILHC

Activity | Structure (SMILES)
38% | COc1ccccc1N1CCN(CCCCNC(=O)c2cn(-c3ccc([N+](=O)[O-])cc3)nn2)CC1

Target: T2, D(3) dopamine receptor (Homo sapiens, UniProt P35462)
Experiment: Displacement of [3H]spiperone from human cloned dopamine D3 expressed in CHO cells
Format: cell-based
Design: concentration or dose not given beside the values
How it was run: as §2

T2 sequence (P35462 whole entry): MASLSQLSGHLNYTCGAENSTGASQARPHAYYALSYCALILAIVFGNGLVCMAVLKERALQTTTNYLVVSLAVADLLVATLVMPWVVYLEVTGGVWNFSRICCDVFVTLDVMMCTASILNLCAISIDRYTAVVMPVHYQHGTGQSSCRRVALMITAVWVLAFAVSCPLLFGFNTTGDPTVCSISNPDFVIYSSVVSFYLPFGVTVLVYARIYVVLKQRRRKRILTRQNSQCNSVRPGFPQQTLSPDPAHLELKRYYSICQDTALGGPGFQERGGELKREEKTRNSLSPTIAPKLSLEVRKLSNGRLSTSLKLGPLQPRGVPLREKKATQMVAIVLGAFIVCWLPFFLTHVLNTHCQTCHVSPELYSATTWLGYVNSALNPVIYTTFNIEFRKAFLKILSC

Structure (SMILES) | Activity
COc1ccc(-n2cc(CCCC(=O)NCCN3CCN(c4cccc(Cl)c4Cl)CC3)nn2)cc1 | 42%
COc1ccccc1N1CCN(CCCCNC(=O)c2cn(-c3ccc([N+](=O)[O-])cc3)nn2)CC1 | 58%
O=C(CCCc1cn(-c2ccc([N+](=O)[O-])cc2)nn1)NCCN1CCN(c2cccc(Cl)c2Cl)CC1 | 39%
O=C(CCCc1cn(-c2ccc([N+](=O)[O-])cc2)nn1)NCCCCN1CCN(c2ccccc2Cl)CC1 | 51%

Results, then the compound that gave them:

Activity | Structure (SMILES)
38% | COc1ccc(-n2cc(CCCC(=O)NCCCCN3CCN(c4ccccc4Cl)CC3)nn2)cc1
76% | COc1ccc(-n2cc(C(=O)NCCCCN3CCN(c4cccc(Cl)c4Cl)CC3)nn2)cc1
40% | COc1ccc(-n2cc(C(=O)NCCN3CCN(c4cccc(Cl)c4Cl)CC3)nn2)cc1
52% | O=C(NCCN1CCN(c2cccc(Cl)c2Cl)CC1)c1cn(-c2ccc([N+](=O)[O-])cc2)nn1

Target: T3, D(4) dopamine receptor (Homo sapiens) (UniProt P21917)
T3 sequence (whole entry): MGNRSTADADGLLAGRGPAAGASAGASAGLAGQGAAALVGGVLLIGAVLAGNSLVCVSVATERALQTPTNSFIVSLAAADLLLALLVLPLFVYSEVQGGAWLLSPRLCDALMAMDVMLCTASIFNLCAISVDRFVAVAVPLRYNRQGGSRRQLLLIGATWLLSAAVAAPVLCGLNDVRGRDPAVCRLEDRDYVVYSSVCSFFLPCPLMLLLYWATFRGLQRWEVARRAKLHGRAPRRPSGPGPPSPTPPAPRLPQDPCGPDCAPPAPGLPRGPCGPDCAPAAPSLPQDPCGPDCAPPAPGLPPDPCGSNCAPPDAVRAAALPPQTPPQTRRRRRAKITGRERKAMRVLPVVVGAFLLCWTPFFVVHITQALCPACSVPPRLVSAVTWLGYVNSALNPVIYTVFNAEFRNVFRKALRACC
Experiment: Displacement of [3H]spiperone from human cloned dopamine D4.4 expressed in CHO cells
Format: cell-based
How it was run: as §2

Activity | Structure (SMILES)
41% | COc1ccc(-n2cc(CCCC(=O)NCCN3CCN(c4cccc(Cl)c4Cl)CC3)nn2)cc1
37% | O=C(CCCc1cn(-c2ccc([N+](=O)[O-])cc2)nn1)NCCN1CCN(c2cccc(Cl)c2Cl)CC1

Species: Sus scrofa
Experiment: Displacement of [3H]prazosin from pig alpha-1 adrenergic receptor
Design: concentration or dose not given beside the values
How it was run: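 Porcine cortical membranes at 55 µg protein per tube, [3H]prazosin as radioligand (Kd 0.06 nM). Ki obtained by non-linear regression of competition curves, means of 2–4 experiments each run in triplicate; screening run at 10 µM, 100 nM and 1 nM test compound in triplicate.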

Structure (SMILES) | Activity
COc1ccccc1N1CCN(CCCCNC(=O)c2cn(-c3ccc([N+](=O)[O-])cc3)nn2)CC1 | 73%
COc1ccc(-n2cc(CCCC(=O)NCCN3CCN(c4ccccc4OC)CC3)nn2)cc1 | 56%
O=C(CCCc1cn(-c2ccc([N+](=O)[O-])cc2)nn1)NCCCCN1CCN(c2ccccc2Cl)CC1 | 64%
COc1ccccc1N1CCN(CCNC(=O)c2cn(-c3ccc([N+](=O)[O-])cc3)nn2)CC1 | 80%

The next lines start with the values.

Activity | Structure (SMILES)
58% | COc1ccc(-n2cc(CCCC(=O)NCCCCN3CCN(c4ccccc4Cl)CC3)nn2)cc1
39% | COc1ccc(-n2cc(C(=O)NCCN3CCN(c4cccc(Cl)c4Cl)CC3)nn2)cc1
47% | O=C(NCCN1CCN(c2cccc(Cl)c2Cl)CC1)c1cn(-c2ccc([N+](=O)[O-])cc2)nn1

Target: D(1A) dopamine receptor (Sus scrofa, UniProt P50130)
Experiment: Binding affinity to pig dopamine D1 receptor
How it was run: as §1

Sequence of D(1A) dopamine receptor (P50130 whole entry): as the sequence (P50130 whole entry) above

Structure (SMILES) | Ki
COc1ccc(-n2cc(C(=O)NCCCCN3CCN(c4cccc(Cl)c4Cl)CC3)nn2)cc1 | 1700 nM
COc1ccccc1N1CCN(CCNC(=O)c2cn(-c3ccc([N+](=O)[O-])cc3)nn2)CC1 | 4100 nM

Target: T1, D(2) dopamine receptor
Experiment: Binding affinity to human cloned dopamine D2-long expressed in CHO cells
Format: cell-based
How it was run: as §2

Structure (SMILES) | Ki
COc1ccc(-n2cc(C(=O)NCCCCN3CCN(c4cccc(Cl)c4Cl)CC3)nn2)cc1 | 44 nM
COc1ccccc1N1CCN(CCNC(=O)c2cn(-c3ccc([N+](=O)[O-])cc3)nn2)CC1 | 750 nM

Target: T1, D(2) dopamine receptor
Experiment: Binding affinity to human cloned dopamine D2-short expressed in CHO cells
Format: cell-based
How it was run: as §2

Structure (SMILES) | Ki
COc1ccc(-n2cc(C(=O)NCCCCN3CCN(c4cccc(Cl)c4Cl)CC3)nn2)cc1 | 68 nM
COc1ccccc1N1CCN(CCNC(=O)c2cn(-c3ccc([N+](=O)[O-])cc3)nn2)CC1 | 470 nM

Target: T2, D(3) dopamine receptor
Experiment: Binding affinity to human cloned dopamine D3 expressed in CHO cells
Format: cell-based

Structure (SMILES) | Ki
COc1ccc(-n2cc(C(=O)NCCCCN3CCN(c4cccc(Cl)c4Cl)CC3)nn2)cc1 | 4.9 nM
COc1ccccc1N1CCN(CCNC(=O)c2cn(-c3ccc([N+](=O)[O-])cc3)nn2)CC1 | 4.9 nM

Target: T4, D(4) dopamine receptor (Homo sapiens, UniProt P21917)
T4 sequence (P21917 whole entry): T3 sequence (whole entry)
Experiment: Binding affinity to human cloned dopamine D4.4 expressed in CHO cells
Format: cell-based

Structure (SMILES) | Ki
COc1ccc(-n2cc(C(=O)NCCCCN3CCN(c4cccc(Cl)c4Cl)CC3)nn2)cc1 | 320 nM
COc1ccccc1N1CCN(CCNC(=O)c2cn(-c3ccc([N+](=O)[O-])cc3)nn2)CC1 | 140 nM

Target: not listed separately
Experiment: Binding affinity to pig alpha-1 adrenergic receptor
Design: species or system Sus scrofa
How it was run: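 Alpha1 binding used porcine cortical membranes with [3H]prazosin (KD 0.06 nM). Protein was measured by Lowry against a BSA standard. Ki came from nonlinear regression of competition curves, as the mean of 2–4 experiments each run in triplicate.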

Structure (SMILES) | Ki
COc1ccc(-n2cc(C(=O)NCCCCN3CCN(c4cccc(Cl)c4Cl)CC3)nn2)cc1 | 46 nM
COc1ccccc1N1CCN(CCNC(=O)c2cn(-c3ccc([N+](=O)[O-])cc3)nn2)CC1 | 6.5 nM
